These results are taken from ChEMBL document CHEMBL1137054, “Synthesis of 5'-substituted fluoro-neplanocin A analogues: importance of a hydrogen bonding donor at 5'-position for the inhibitory activity of S-adenosylhomocysteine hydrolase” (Bioorg Med Chem Lett, 2004).

The structures appear in SMILES notation.

The subject of experiment [1] is Col2. Briefly: Concentration required for 50% inhibition of Col2 cell line (human colon carcinoma cells). Format: functional, cell-based. The essentials: (§1)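 Cytotoxicity in cultured human cancer cells (Col2 colon carcinoma; A549 lung carcinoma). Cells were exposed to serial dilutions of compound, and the value is the concentration giving 50% survival.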
Experiment [2] concerns the target Adenosylhomocysteinase (Homo sapiens, UniProt P23526). Put plainly: Inhibitory activity against enzyme S-adenosyl-homocysteine hydrolase of human placenta.
Experiment [3] relates to A549. Put plainly: Concentration required for 50% inhibition of A549 cell line (human lung carcinoma cells). Format: functional, cell-based. In short, it runs like this:
as §1

Sequence of Adenosylhomocysteinase (P23526 whole entry): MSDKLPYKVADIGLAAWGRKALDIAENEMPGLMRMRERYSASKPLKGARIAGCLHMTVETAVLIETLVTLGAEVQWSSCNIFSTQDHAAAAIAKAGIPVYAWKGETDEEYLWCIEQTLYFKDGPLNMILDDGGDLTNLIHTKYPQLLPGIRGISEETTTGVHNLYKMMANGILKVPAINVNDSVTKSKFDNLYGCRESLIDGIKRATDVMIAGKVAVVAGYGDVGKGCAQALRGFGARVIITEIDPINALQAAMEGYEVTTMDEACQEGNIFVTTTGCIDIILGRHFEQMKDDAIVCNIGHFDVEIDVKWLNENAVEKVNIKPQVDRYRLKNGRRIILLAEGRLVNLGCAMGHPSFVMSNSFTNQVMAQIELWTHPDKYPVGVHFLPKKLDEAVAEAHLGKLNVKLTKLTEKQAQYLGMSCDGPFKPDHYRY

In the case of `[N-]=[N+]=NCC1=C(F)[C@@H](n2cnc3c(N)ncnc32)[C@H](O)[C@@H]1O`, the results for the IC50 in experiment [1], in experiment [2] and in experiment [3] were 35.9 µM, > 100 µM and 53 µM, respectively.
The like results for `NCC1=C(F)[C@@H](n2cnc3c(N)ncnc32)[C@H](O)[C@@H]1O` were, in that order, 39.2 µM, 12.7 µM and 42.8 µM.
Turning to `Nc1ncnc2c1ncn2[C@@H]1C(F)=C(CF)[C@@H](O)[C@H]1O`, the half-inhibitory concentration (IC50) in experiment [1], in experiment [2] and in experiment [3] was > 100 µM in each case.
On to `Nc1ncnc2c1ncn2[C@@H]1C(F)=C(CS)[C@@H](O)[C@H]1O`, for which the figures for the 50% inhibitory concentration (IC50) in experiment [1], in experiment [2] and in experiment [3] were > 100 µM, 97.3 µM and > 100 µM, respectively.
Regarding `Nc1ncnc2c1ncn2[C@@H]1C(F)=C(CO)[C@@H](O)[C@H]1O` [FLUORO-NEPLANOCIN A], the half-maximal inhibitory concentration (IC50) in experiment [1] came out at 1.4 µM; in experiment [2], 0.48 µM; in experiment [3], 4.6 µM.
